Assay results pooled from the literature.
Lines come from different studies, so protocols differ.
Method: competition with immobilised ligand
RPS6KA6 C-terminal kinase domain: Ribosomal protein S6 kinase alpha-6, C-terminal kinase domain (RPS6KA6, Homo sapiens, UniProt Q9UK32)
RPS6KA6 N-terminal kinase domain: Ribosomal protein S6 kinase alpha-6, N-terminal kinase domain (RPS6KA6, Homo sapiens, UniProt Q9UK32)

CN([C@@H]1CCc2c(CC(=O)O)c3ccccc3n2C1)S(=O)(=O)c1ccc(F)cc1
remaining binding (RPS6KA6 C-terminal kinase domain; cell-free assay; 1 µM): 100%

O=C(c1ccc(Nc2ncc(Cl)c(-c3cc4ccccc4s3)n2)cc1)N1CCC(N2CCCC2)CC1
remaining binding (RPS6KA6 C-terminal kinase domain; binding; 1 µM): 89%

COc1cnc(Nc2cccc(S(N)(=O)=O)c2)nc1N1CCN(c2ccccc2)C(=O)C1
remaining binding (RPS6KA6 N-terminal kinase domain; binding; 1 µM): 79%

CN(c1nccc(-c2cnn3ncccc23)n1)C1CC1
remaining binding (RPS6KA6 C-terminal kinase domain; binding; 1 µM): 100%

Cc1cnc(Nc2ccc(C(=O)N3CCC(N4CCCC4)CC3)cc2)nc1-c1cc2ccccc2s1
remaining binding (RPS6KA6 N-terminal kinase domain; binding; 1 µM): 30%

Cc1cnn2ncc(-c3ccnc(N(C)C)n3)c2c1
remaining binding (RPS6KA6 C-terminal kinase domain; binding; 1 µM): 100%

O=C(Nc1c[nH]nc1C(=O)NC1CCNCC1)c1cc(F)cc(F)c1
remaining binding (RPS6KA6 C-terminal kinase domain; binding; 1 µM): 100%

Cc1cc(-n2nc(Cc3cc(F)cc(C(F)(F)F)c3)nc2C)ccc1C(N)=O
remaining binding (RPS6KA6 N-terminal kinase domain; cell-free assay; 1 µM): 89%

O=C(NCCCN1CCOCC1)c1ccc(Nc2nccc(-c3cc4ccccc4s3)n2)cc1
remaining binding (RPS6KA6 C-terminal kinase domain; binding; 1 µM): 35%

c1cncc(-c2cccc(Nc3nccc(NC4CCCCC4)n3)c2)c1
remaining binding (RPS6KA6 N-terminal kinase domain; binding; 10 µM): 50%

CCN1CCN(Cc2ccc(C(=O)Nc3ccc(C)c(Oc4ccc5c(c4)CC(=O)N5)c3)cc2C(F)(F)F)CC1
remaining binding (RPS6KA6 N-terminal kinase domain; binding; 1 µM): 100%

O=C(O)[C@H]1[C@H](Cn2nnc3ccccc3c2=O)CC[C@@H]1C(=O)c1ccc(OCCC2CCOCC2)cc1
remaining binding (RPS6KA6 C-terminal kinase domain; cell-free assay; 1 µM): 97%

COc1ccnn2ncc(-c3ccnc(N(C)C)n3)c12
remaining binding (RPS6KA6 C-terminal kinase domain; binding; 1 µM): 100%

COc1ncc2cc3ccccc3nc2c1C#N
remaining binding (RPS6KA6 C-terminal kinase domain; cell-free assay; 5 µM): 73%

CNC(=O)[C@@H]1CC[C@@H](n2c(-c3ccc4cnccc4c3)nc3ccc(C(=O)NCc4cccc(C(N)=O)c4)cc32)C1
remaining binding (RPS6KA6 N-terminal kinase domain; binding; 1 µM): 100%

COc1ccc2c(c1)O[C@@H](c1ccc(OC)c(OC)c1)C[C@H]2NC(=O)C1(c2ccc3c(c2)OC(F)(F)O3)CC1
remaining binding (RPS6KA6 N-terminal kinase domain; cell-free assay; 1 µM): 84%

O=C(c1ccc(Nc2nccc(-c3cc4ccccc4s3)n2)cc1)N1CCC(N2CCCC2)CC1
remaining binding (RPS6KA6 N-terminal kinase domain; binding; 1 µM): 98%

CN(C)C(=O)Cn1cc(-c2nc(C3(c4ccc(-c5cnc(N)nc5)cc4)CC3)no2)cn1
remaining binding (RPS6KA6 N-terminal kinase domain; cell-free assay; 1 µM): 83%

O=C(c1ccc(Nc2ncc(Cl)c(-c3ccc(Cl)s3)n2)cc1)N1CCC(N2CCCC2)CC1
remaining binding (RPS6KA6 C-terminal kinase domain; binding; 1 µM): 83%

COc1cnc(Nc2cccc(S(N)(=O)=O)c2)nc1N1CCN(c2ccccc2)CC1
remaining binding (RPS6KA6 C-terminal kinase domain; binding; 1 µM): 69%

CCCCN(CCCC)C(=O)CN1C[C@@H](c2cc(OC)c3c(c2)OCO3)[C@H](C(=O)O)[C@H]1CC(C)(C)CCC
remaining binding (RPS6KA6 N-terminal kinase domain; cell-free assay; 1 µM): 96.6%

CN(C)c1nccc(-c2cnc3ncccn23)n1
remaining binding (RPS6KA6 C-terminal kinase domain; binding; 1 µM): 90%

O=C(NCC1CCOCC1)c1n[nH]cc1NC(=O)c1c(F)cccc1F
remaining binding (RPS6KA6 N-terminal kinase domain; binding; 1 µM): 41%

FC(F)(F)Oc1cccc(-c2cnc3ccc(-c4ccncc4)nn23)c1
remaining binding (RPS6KA6 N-terminal kinase domain; binding; 5 µM): 64%

N[C@@H]1CCN(c2nccc(-c3cnn4ncccc34)n2)C1
remaining binding (RPS6KA6 N-terminal kinase domain; binding; 1 µM): 100%

O=C(NCCCN1CCOCC1)c1ccc(Nc2ncc(Cl)c(-c3ccc(Cl)s3)n2)cc1
remaining binding (RPS6KA6 N-terminal kinase domain; binding; 1 µM): 72%

CC1CCCN1c1nccc(-c2cnn3ncccc23)n1 (stereo not shown)
remaining binding (RPS6KA6 N-terminal kinase domain; binding; 1 µM): 99%

Cn1nc(C(F)(F)F)cc1-c1cnc(N2CCc3cc(S(=O)(=O)Nc4c(F)cc(Cl)cc4F)cc(N4CCCC4=O)c32)nc1
remaining binding (RPS6KA6 N-terminal kinase domain; cell-free assay; 1 µM): 85%

Nc1ncc2c(n1)-c1c([nH]c3ccc(C#CC4CC4)cc13)CCCC2
remaining binding (RPS6KA6 C-terminal kinase domain; binding; 1 µM): 91%

NS(=O)(=O)c1cc(NC(=O)C2(c3ccccc3Cl)CC2)ccc1Oc1cccc(Cl)c1
remaining binding (RPS6KA6 N-terminal kinase domain; cell-free assay; 1 µM): 100%

CN(C)c1nccc(-c2cnn3ncccc23)n1
remaining binding (RPS6KA6 C-terminal kinase domain; binding; 1 µM): 100%
